Converted amounts (≈) assume the structure as drawn. The source made the active and inactive calls. No cut-off for these calls is given here.
What was measured:
[1] = Inhibition of Escherichia coli type 1 signal peptidase using peptide substrate after 30 mins by fluorescence assay
How it was run: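 Purified E. coli SPase was assayed with the internally quenched fluorogenic peptide (Dabcyl)-AGHDAHA↓SET-(EDANS), with cleavage at the arrow separating the EDANS donor from the Dabcyl acceptor. IC50 was taken as the half-maximal inhibitory concentration.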

[2] = tested on: Staphylococcus epidermidis; experiment: Antimicrobial activity against Staphylococcus epidermidis RP26A; format: functional
How it was run: (§1)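 MICs determined by the standard CLSI broth microdilution method on intact bacteria (E. coli MG1655; S. epidermidis RP26A).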

Yersinia pestis = experiment: Antimicrobial activity against Yersinia pestis KIM6+; format: functional
HEK293 = experiment: Cytotoxicity against HEK293 cells up to 128 ug/ml after 24 hrs by resazurin dye based fluorescence assay; format: cell-based; details: human, hek293, 24 h
Escherichia coli = experiment: Antimicrobial activity against Escherichia coli MG1655 by broth micro dilution method; format: functional, organism-based; details: K-12 substr. MG1655; how it was run: as §1

For C[C@@H](O)[C@H]1C(=O)N2C(C(=O)O)=C(SCCOC(N)=O)S[C@H]12 [Sch-34343], the IC50 [1] was 0.96 µg/mL (≈ 2.87 µM), the MIC [2] was 4 µg/mL (≈ 12 µM) and the MIC (Yersinia pestis) was 16 µg/mL (≈ 47.9 µM).

Compound C[C@@H](O)[C@H]1C(=O)N2C(C(=O)O)=C(SCCO)S[C@H]12 has an IC50 [1] of 1.49 µg/mL (≈ 5.11 µM), an MIC [2] of 8 µg/mL (≈ 27.5 µM) and an MIC (Yersinia pestis) of 32 µg/mL (≈ 110 µM). The Activity (HEK293) was “Non-Toxic”.

Work on C[C@@H](O)[C@H]1C(=O)N2C(C(=O)O)=C(S[C@@H]3CN[C@H](C(=O)N(C)C)C3)S[C@H]12 yielded an IC50 [1] of 1.22 µg/mL (≈ 3.15 µM), an MIC [2] of 32 µg/mL (≈ 82.6 µM) and an MIC (Yersinia pestis) of 64 µg/mL (≈ 165 µM).

With C[C@@H](O)[C@H]1C(=O)N2C(C(=O)O)=C(S[C@H]3CCNC3)S[C@H]12 the IC50 [1] was 0.8 µg/mL (≈ 2.53 µM), the MIC [2] was 8 µg/mL (≈ 25.3 µM) and the MIC (Yersinia pestis) was 8 µg/mL (≈ 25.3 µM).

In the case of CNCCSC1=C(C(=O)O)N2C(=O)[C@H]([C@@H](C)O)[C@H]2S1, the IC50 [1] was 6.37 µg/mL (≈ 20.9 µM), the MIC [2] was > 128 µg/mL and the MIC (Yersinia pestis) was > 128 µg/mL.

With C[C@@H](O)[C@H]1C(=O)N2C(C(=O)O)=C(CCc3ccccn3)S[C@H]12 the IC50 [1] was 1.31 µg/mL (≈ 4.09 µM), the MIC [2] was 16 µg/mL (≈ 49.9 µM) and the MIC (Yersinia pestis) was 32 µg/mL (≈ 99.9 µM).

C[C@@H](O)[C@H]1C(=O)N2C(C(=O)O)=C(S[C@@H]3CC[S+]([O-])C3)S[C@H]12 (stereo not given in full) gave an IC50 [1] of 1.16 µg/mL (≈ 3.32 µM) and an MIC [2] of 16 µg/mL (≈ 45.8 µM).

C[C@@H](O)[C@H]1C(=O)N2C(C(=O)O)=C(S[C@@H]3CCNC3)S[C@H]12 showed an IC50 [1] of 1.75 µg/mL (≈ 5.53 µM), an MIC [2] of 4 µg/mL (≈ 12.6 µM) and an MIC (Yersinia pestis) of 16 µg/mL (≈ 50.6 µM). For the same compound, the Activity (HEK293) was “Non-Toxic”.

With C[C@@H](O)[C@H]1C(=O)N2C(C(=O)O)=CS[C@H]12 the IC50 [1] was 2.99 µg/mL (≈ 13.9 µM), the Activity (Escherichia coli) was “inactive” and the MIC [2] was 128 µg/mL (≈ 595 µM). For the same compound, the MIC (Yersinia pestis) was 128 µg/mL (≈ 595 µM).

In the case of C[C@@H](O)[C@H]1C(=O)N2C(C(=O)O)=C(SCCN)S[C@H]12, the IC50 [1] was 0.63 µg/mL (≈ 2.17 µM), the MIC [2] was 16 µg/mL (≈ 55.1 µM) and the MIC (Yersinia pestis) was 16 µg/mL (≈ 55.1 µM). The Activity (HEK293) was “Non-Toxic”.

With C[C@@H](O)[C@H]1C(=O)N2C(C(=O)O)=C(SCCNC=N)S[C@H]12 the IC50 [1] was 1.04 µg/mL (≈ 3.28 µM), the MIC [2] was 8 µg/mL (≈ 25.2 µM) and the MIC (Yersinia pestis) was 16 µg/mL (≈ 50.4 µM). The Activity (HEK293) was “Non-Toxic”.

For C[C@@H](O)[C@H]1C(=O)N2C(C(=O)O)=C(SCCN(C)C)S[C@H]12, the IC50 [1] was 3.95 µg/mL (≈ 12.4 µM), the MIC [2] was > 128 µg/mL and the MIC (Yersinia pestis) was > 128 µg/mL.
